Data from ChEMBL document CHEMBL4376880, “Developing Inhibitors of the p47phox-p22phox Protein-Protein Interaction by Fragment-Based Drug Discovery” (J Med Chem, 2020).
Activity calls are given as the source filed them. No cut-off for these calls is given here.

Assays:
[1] = target: T1, Neutrophil cytosol factor 1 (Homo sapiens, UniProt P14598); experiment: Covalent inhibition of recombinant human His-tagged p47phox SH3A-B domain (151 to 285 residues) expressed in Escherichia coli BL21 (DE3) cells interaction with Cy5-p22phox149-162 incubated for 10 mins by fluorescence polarization competition assay
T1 sequence (P14598 whole entry, the tested form may be a part): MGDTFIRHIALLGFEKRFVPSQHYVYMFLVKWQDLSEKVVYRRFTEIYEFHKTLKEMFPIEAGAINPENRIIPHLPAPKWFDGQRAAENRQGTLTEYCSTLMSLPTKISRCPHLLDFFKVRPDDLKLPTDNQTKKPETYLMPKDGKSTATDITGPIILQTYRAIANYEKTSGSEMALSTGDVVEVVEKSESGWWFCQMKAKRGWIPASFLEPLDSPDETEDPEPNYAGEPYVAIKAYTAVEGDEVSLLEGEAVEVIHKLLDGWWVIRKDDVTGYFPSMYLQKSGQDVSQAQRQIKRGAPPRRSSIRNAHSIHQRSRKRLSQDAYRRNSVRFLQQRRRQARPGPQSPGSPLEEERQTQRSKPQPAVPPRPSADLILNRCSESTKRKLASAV

[2] = target: T1, Neutrophil cytosol factor 1; experiment: Covalent inhibition of recombinant human His-tagged p47phox SH3A-B domain (151 to 285 residues) expressed in Escherichia coli BL21 (DE3) cells interaction with Cy5-p22phox149-162 incubated for 10 mins in presence of TCEP by fluorescence polarization competition assay
Procedure, shortened: (§1)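 Heterologous competition FP. The compound was titrated as a 12-point two-fold series in duplicate against 1.25 μM p47phox SH3A-B and 5 nM Cy5-p22phox149-162. Buffer was HBS (50 mM Hepes, 150 mM NaCl, 0.005% Tween 20, pH 7.4), with or without TCEP. Incubation was 10 min or 2 h at room temperature before the FP read.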

[3] = target: T1, Neutrophil cytosol factor 1; experiment: Non-reversible binding affinity to immobilized recombinant human His-tagged p47phox SH3A-B domain (151 to 285 residues) expressed in Escherichia coli BL21 (DE3) cells assessed as slow dissociation rate at 12.5 uM by SPR assay
Procedure, shortened: (§2)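 p47phox SH3A-B (residues 151-285) immobilized at 4684 RU by His capture then amine coupling; compound injected at 12.5 μM in HBS pH 7.4 (10 mM Hepes, 150 mM NaCl, 0.005% Tween) at 25 °C. Sensorgrams were blank- and reference-subtracted with DMSO calibration. Complex then exposed to 2 mM TCEP.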

[4] = target: T1, Neutrophil cytosol factor 1; experiment: Binding affinity to recombinant human His-tagged p47phox SH3A-B domain (151 to 285 residues) expressed in Escherichia coli BL21 (DE3) cells assessed as protein aggregation by measuring increase in concentration-normalized scattering intensity by SAXS study analysis
Procedure, shortened: (§3)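 His-tag removed by HRV-3C protease. Protein (2-5.6 mg/mL, 130-370 μM final) was buffer-exchanged into 10 mM Hepes, 150 mM NaCl, 4% DMSO, pH 7.4, with 100 or 200 μM compound. Samples were held at 6 °C and measured at room temperature, λ 1.34 Å, q 0.01-0.5 Å−1. Fifteen to twenty 60 s frames were radially averaged, and buffer scattering was subtracted.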

[5] = target: T1, Neutrophil cytosol factor 1; experiment: Binding affinity to recombinant human His-tagged p47phox SH3A-B domain (151 to 285 residues) expressed in Escherichia coli BL21 (DE3) cells assessed as increase in protein molecular weight at 200 uM by ESI/LC-MS analysis
[6] = target: T1, Neutrophil cytosol factor 1; experiment: Binding affinity to recombinant human His-tagged 15N-labeled p47phox SH3A-B domain (151 to 285 residues) expressed in Escherichia coli BL21 (DE3) cells assessed as compound interaction with protein at Cys196 in SH3A domain by NMR spectroscopy
[7] = target: T1, Neutrophil cytosol factor 1; experiment: Binding affinity to recombinant human His-tagged p47phox SH3A-B domain (151 to 285 residues) expressed in Escherichia coli BL21 (DE3) cells assessed as protein aggregation by SAXS study analysis; conditions: TDE = time-dependent effect; procedure, shortened: as §3
[8] = target: T1, Neutrophil cytosol factor 1; experiment: Covalent inhibition of recombinant human His-tagged p47phox SH3A-B domain (151 to 285 residues) expressed in Escherichia coli BL21 (DE3) cells interaction with Cy5-p22phox149-162 incubated for 2 hrs by fluorescence polarization competition assay; procedure, shortened: as §1
[9] = target: T1, Neutrophil cytosol factor 1; experiment: Binding affinity to recombinant human His-tagged p47phox SH3A-B domain (151 to 285 residues) expressed in Escherichia coli BL21 (DE3) cells assessed as protein aggregation by measuring increase in maximum dimensions of the particles by SAXS study analysis; procedure, shortened: as §3
[10] = target: T1, Neutrophil cytosol factor 1; experiment: Binding affinity to recombinant human His-tagged p47phox SH3A-B domain (151 to 285 residues) expressed in Escherichia coli BL21 (DE3) cells assessed as protein aggregation by measuring increase in SAXS-derived radius of gyration by SAXS study analysis; procedure, shortened: as §3
[11] = target: T1, Neutrophil cytosol factor 1; experiment: Ratio of Ki for recombinant human His-tagged p47phox SH3A-B domain (151 to 285 residues) expressed in Escherichia coli BL21 (DE3) cells in presence of TCEP to Ki for recombinant human His-tagged p47phox SH3A-B domain (151 to 285 residues) expressed in Escherichia coli BL21 (DE3) cells by fluorescence polarization competition assay; procedure, shortened: as §1
[12] = target: T1, Neutrophil cytosol factor 1; experiment: Binding affinity to immobilized recombinant human His-tagged p47phox SH3A-B domain (151 to 285 residues) expressed in Escherichia coli BL21 (DE3) cells at 12.5 uM in presence of TCEP by SPR assay; procedure, shortened: as §2
[13] = target: T1, Neutrophil cytosol factor 1; experiment: Binding affinity to immobilized recombinant human His-tagged p47phox SH3A-B domain (151 to 285 residues) expressed in Escherichia coli BL21 (DE3) cells assessed as dissociation constant by SPR assay

Structure (SMILES) | Ki ([1]; read-out: Ki) [mM] | further results
OCCOCCNc1ccc2ccccc2n1 | > 2 | –
Nc1cc(O)c2ccccc2n1 | > 2 | –
Nc1ccc2cc(OCC3CCCCC3)ccc2n1 | > 2 | –
Nc1ccc2cc(OCc3ccccc3)ccc2n1 | > 2 | –
Nc1ccc2ncccc2c1 | > 2 | –
Nc1ccc2ccccc2c1 [NAPHTHYLAMINE] | > 2 | –
Nc1ccc2cc(OCc3ccc(Cl)cc3)ccc2n1 | > 2 | –
Nc1cccc2cccnc12 [8-AMINOQUINOLINE] | > 2 | –
O=c1c2ccccc2[se]n1-c1ccccc1 [EBSELEN] | 0.063 | Ki [2]: > 300 µM; Activity [3]: Active; Activity [4]: Active; Activity [5]: Active; Activity [6]: Active; Activity [7]: Tde; Ki [8]: 12 µM; Activity [9]: Active; Activity [10]: Active; Ratio Ki [11]: > 10; Activity [12]: inactive
Nc1cccc2ncccc12 | > 2 | –
COCCNc1ccc2ccccc2n1 | > 2 | –
Cc1cc(N2CCN(C(=O)OC(C)(C)C)CC2)c2ccccc2n1 | > 2 | –
Nc1ccc2cc(COc3ccc(Cl)cc3)ccc2n1 | > 2 | –
Nc1ncccn1 | > 2 | –
c1ccc2nc(N3CCNCC3)ccc2c1 [QUIPAZINE] | 1.41 | Kd [13]: 420 µM
Nc1ccc2cc(OCCOCCOCCOCCOc3ccc4nc(N)ccc4c3)ccc2n1 | 0.0327 | –
Nc1ccccn1 [2-AMINOPYRIDINE] | > 2 | –

Structure (SMILES) | Ki ([1]; read-out: Ki) [mM] | further results
CC(=O)Nc1ccc2ccccc2n1 | > 2 | –
Nc1cnc2ccccc2c1 | > 2 | –
Cc1ccc2ccccc2n1 [QUINALDINE] | > 2 | –
CN1CCCN(Cc2ccc(CN)cc2)CC1 | – | Kd [13]: 418 µM; Ki [1]: Not Active
Cc1cc(N2CCN(C)CC2)c2ccccc2n1 | > 2 | –
Nc1cc(OCc2ccc(Cl)cc2)c2ccccc2n1 | > 2 | –
c1cc(N2CCNCC2)ccn1 | 0.302 | –
Cc1cc(N)c2ccccc2n1 | 1.07 | Kd [13]: 521 µM
NCc1ccc2ccccc2n1 | > 2 | –
Nc1ccc2cc(-c3ccc(Cl)cc3)ccc2n1 | > 2 | –
Nc1ccc2cccc(O)c2n1 | 1.38 | –
Nc1ccnc2ccccc12 [QUINOLIN-4-AMINE] | 1.52 | Kd [13]: 765 µM
Oc1ccc2ccccc2n1 | > 2 | –
Nc1cc(Cl)c2ccccc2n1 | > 2 | –
c1ccc2c(N3CCNCC3)cccc2c1 | 1.52 | Kd [13]: 366 µM
c1ccc2ncccc2c1 [QUINOLINE] | > 2 | –
Cc1cc(N2CCNCC2)nc2ccccc12 | 1.07 | –
